The results in this text go back to ChEMBL document CHEMBL2331424, “Synthesis and biological evaluation of novel neuroprotective agents for paraquat-induced apoptosis in human neuronal SH-SY5Y cells” (2013).

A short description of experiment [1]: Neuroprotective activity in human SH-SY5Y cells assessed as cell viability after paraquat-induced toxicity at 10 uM incubated for 2 hrs prior to paraquat challenge measured after 24 hrs by MTT assay (reference value: 62.05 +/- 0.47%). Background: Tetrazolium assays rely on reduction of a dye to a coloured formazan, in cell work by metabolically active cells.
Experiment [2] addresses T1, Prostaglandin G/H synthase 2 (Homo sapiens) (UniProt P35354).
T1 sequence (whole entry): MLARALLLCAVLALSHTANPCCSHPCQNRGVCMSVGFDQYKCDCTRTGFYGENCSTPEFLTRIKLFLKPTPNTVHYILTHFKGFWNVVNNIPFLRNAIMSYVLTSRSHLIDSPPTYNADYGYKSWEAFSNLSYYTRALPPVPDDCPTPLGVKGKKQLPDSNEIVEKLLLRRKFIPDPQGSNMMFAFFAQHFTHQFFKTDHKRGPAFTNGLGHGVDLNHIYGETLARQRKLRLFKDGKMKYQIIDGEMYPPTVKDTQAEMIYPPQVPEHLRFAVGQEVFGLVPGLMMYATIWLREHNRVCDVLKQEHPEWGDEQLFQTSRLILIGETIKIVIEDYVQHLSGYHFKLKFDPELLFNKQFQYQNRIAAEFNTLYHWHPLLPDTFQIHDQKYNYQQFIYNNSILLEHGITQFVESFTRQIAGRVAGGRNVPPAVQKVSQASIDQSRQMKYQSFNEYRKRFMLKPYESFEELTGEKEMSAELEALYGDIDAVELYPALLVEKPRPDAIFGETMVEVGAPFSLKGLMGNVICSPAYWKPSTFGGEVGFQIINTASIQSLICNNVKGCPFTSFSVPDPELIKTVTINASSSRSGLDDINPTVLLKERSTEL
Put plainly: Ratio of resveratrol IC50 to compound IC50 for inhibition of prostaglandin H-2 synthase (unknown origin).

For experiment [3], the system named is SH-SY5Y. Kind of experiment: Neuroprotective activity in human SH-SY5Y cells assessed as decrease in paraquat-induced intracellular ROS level incubated for 4 hrs prior to paraquat challenge measured after 2 hrs by fluorescence microscopic analysis.
Experiment [4] in a line: Neuroprotective activity in paraquat-stimulated human SH-SY5Y cells assessed as upregulation of Bcl2 expression incubated for 4 hrs prior to paraquat challenge measured after 24 hrs by Western blotting analysis. It is filed as functional, cell-based. In a few lines: (§1)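 SH-SY5Y in DMEM/F12 with 10% FBS pre-incubated with compound (0.1-10 μM, 4 h), then paraquat 250 μM. Western blot for caspase-3 and caspase-9 cleavage, Bax, Bcl-2, SOD or GPx, with GAPDH as loading control. HRP secondary antibodies and ECL detection, bands quantified. ≥3 independent experiments in duplicate; ANOVA with Dunnett's test.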
(A western blot detects proteins with antibodies after separation by electrophoresis.)

The test system of experiment [5] is SH-SY5Y. Put plainly: Neuroprotective activity in human SH-SY5Y cells assessed as decrease in paraquat-induced proteolytic cleavage of procaspase-3 incubated for 4 hrs prior to paraquat challenge measured after 24 hrs by Western blotting analysis. It is filed as functional, cell-based. In short, it runs like this:
as §1

The nature of experiment [6]: Neuroprotective activity in paraquat-stimulated human SH-SY5Y cells assessed as upregulation of SOD expression incubated for 4 hrs prior to paraquat challenge measured after 24 hrs by Western blotting analysis. The class given is functional, cell-based. In short, it runs like this:
as §1

Experiment [7] deals with SH-SY5Y. Kind of experiment: Neuroprotective activity in human SH-SY5Y cells assessed as decrease in paraquat-induced proteolytic cleavage of procaspase-9 incubated for 4 hrs prior to paraquat challenge measured after 24 hrs by Western blotting analysis. The class given is functional, cell-based. In a few lines: as §1
Experiment [8] in a line: Neuroprotective activity in paraquat-stimulated human SH-SY5Y cells assessed as upregulation of GPx expression incubated for 4 hrs prior to paraquat challenge measured after 24 hrs by Western blotting analysis. The class given is functional, cell-based. In short, it runs like this:
as §1

Experiment [9] relates to SH-SY5Y. Put plainly: Neuroprotective activity in human SH-SY5Y cells assessed as decrease in paraquat-induced nuclear morphological changes incubated for 4 hrs prior to paraquat challenge measured after 24 hrs by Hoechst 33342 staining-based fluorescence microscopic analysis.
Experiment [10] in a line: Neuroprotective activity in paraquat-stimulated human SH-SY5Y cells assessed as downregulation of Bax expression incubated for 4 hrs prior to paraquat challenge measured after 24 hrs by Western blotting analysis. It is filed as functional, cell-based. In a few lines: as §1

One may read the viability as a read-out of living cells in per cent, often relative to untreated cells. On to `COc1ccc([C@@H]2c3c(OC)cc(OC)cc3[C@H]3[C@H](c4ccc(OC)cc4)c4c(OC)cc(OC)cc4[C@@H]23)cc1`, for which the viability at 10 µM in experiment [1] was 63.6%. The same measure, in the same setting: as for `Oc1ccc([C@@H]2c3c(O)cc(O)cc3[C@H]3[C@H](c4ccccc4)c4c(O)cc(O)cc4[C@@H]23)cc1`, the figure is 77.2%; as for `COc1ccc(/C=C2/c3cc(OC)cc(OC)c3[C@@H](c3ccccc3)[C@@H]2c2cc(OC)cc(OC)c2)cc1`, 64%; as for `Oc1ccc(/C=C2/c3cc(O)cc(O)c3[C@@H](c3ccc(O)cc3)[C@@H]2c2cc(O)cc(O)c2)cc1` (racemic), 57.9%. On the same count and under the same terms, for `COc1ccc(CSC2c3cc(OC)cc(OC)c3[C@@H](c3ccccc3)[C@@H]2c2cc(OC)cc(OC)c2)cc1` (some centres not stated) the value was 60.6%; for `COc1ccc(/C=C2\c3cc(OC)cc(OC)c3[C@@H](c3ccc(OC)cc3)[C@@H]2c2cc(OC)cc(OC)c2)cc1`, 63.6%.

Take `Oc1ccc([C@@H]2c3c(O)cc(O)cc3[C@H]3[C@H](c4ccc(O)cc4)c4c(O)cc(O)cc4[C@@H]23)cc1` (racemic) [PALLIDOL]: in experiment [1], the viability at 10 µM came out at 72.4%. For `COc1cc(OC)cc([C@@H]2C(=O)c3cc(OC)cc(OC)c3[C@H]2c2ccccc2)c1` (single isomer, unassigned), in experiment [1], the viability at 10 µM stood at 65%. On the same count and under the same terms, as for `Oc1ccc(CC2=C(c3cc(O)cc(O)c3)C(c3ccccc3)c3c(O)cc(O)cc32)cc1` (configuration not stated), the figure is 82.9%.

For the compound `COc1ccc(/C=C2\c3cc(OC)cc(OC)c3[C@@H](c3ccccc3)[C@@H]2c2cc(OC)cc(OC)c2)cc1`, the viability at 10 µM in experiment [1] is 65.3%.

For `O=C1c2cc(O)cc(O)c2[C@@H](c2ccc(O)cc2)[C@@H]1c1cc(O)cc(O)c1` [ISOPAUCIFLORAL F], the viability at 10 µM in [1] stood at 58.5%.

Regarding `C=C1c2cc(OC)cc(OC)c2[C@@H](c2ccc(OC)cc2)[C@@H]1c1cc(OC)cc(OC)c1`, the viability at 10 µM in [1] was 58.2%. The same measure, in the same setting: for `COc1ccc(CSC2c3cc(OC)cc(OC)c3[C@@H](c3ccc(OC)cc3)[C@@H]2c2cc(OC)cc(OC)c2)cc1` (some centres not stated) the value was 65.2%. Still for that read-out and setting: for `COc1ccc([C@@H]2c3c(OC)cc(OC)cc3C(=O)[C@H]2c2cc(OC)cc(OC)c2)cc1` (relative stereo) the value was 59.9%; for `COc1ccc(C2C(c3cc(OC)cc(OC)c3)=C(C)c3cc(OC)cc(OC)c32)cc1` (configuration not stated), 55.8%; for `COc1ccc(CC2=C(c3cc(OC)cc(OC)c3)[C@@H](c3ccc(OC)cc3)c3c(OC)cc(OC)cc32)cc1`, 61.4%. Take `COc1ccc(/C=C2/c3cc(OC)cc(OC)c3[C@@H](c3ccc(OC)cc3)[C@@H]2c2cc(OC)cc(OC)c2)cc1`: the viability at 10 µM in [1] stood at 62.4%.

Turning to `Oc1ccc(/C=C/c2cc(O)cc(O)c2)cc1` [RESVERATROL], in [1], the viability at 10 µM amounted to 66.3%. Still for that read-out and setting: as for `COc1ccc(C2C(c3cc(OC)cc(OC)c3)=Cc3cc(OC)cc(OC)c32)cc1` (configuration not stated), the figure is 58.6%.

Consider `COc1cc(OC)cc([C@@H]2C(O)c3cc(OC)cc(OC)c3[C@H]2c2ccccc2)c1` (relative stereo), for which the viability at 10 µM in experiment [1] came to 63.9%. On to `O=C1c2cc(O)cc(O)c2[C@@H](c2ccccc2)[C@@H]1c1cc(O)cc(O)c1`, for which, in experiment [1], the viability at 10 µM stood at 65%. Regarding `Oc1ccc([C@H]2Oc3cc(O)cc4c3[C@@H]2c2cc(O)cc3c2[C@@H](c2cc(O)cc5c2[C@@H]4[C@H](c2ccc(O)cc2)O5)[C@H](c2ccc(O)cc2)O3)cc1`, the Ratio IC50 in [2] was 3. As to `Oc1ccc(CC2=C(c3cc(O)cc(O)c3)C(c3ccc(O)cc3)c3c(O)cc(O)cc32)cc1` (configuration not stated), the Activity result in [3], in experiment [4], in experiment [5], in experiment [6], in experiment [7] and in experiment [8] was “Dose-dependent effect” throughout. For the same compound, the Activity entry in experiment [9] and in [10] was “Dose-dependent effect” throughout. For the same compound, the viability at 10 µM in [1] was 89.6%. With `COc1ccc([C@@H]2c3c(OC)cc(OC)cc3C(O)[C@H]2c2cc(OC)cc(OC)c2)cc1` (relative stereo), the viability at 10 µM in experiment [1] came to 59%.
